In the EternaBench riboswitch data:

Tested on: MS2 coat protein
Experiment: apparent Kd, MS2 coat protein; higher = weaker binding; RNA-MaP array; FMN 200 µM where present
Method in brief: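 SNAP-549-labelled MS2 coat protein, doubled from 0.7 or 1.5 nM to 3 µM, was titrated over designs transcribed by stalled E. coli RNA polymerase on Illumina sequencing-chip clusters. Titrations were run without and then with constant ligand in 100 mM Tris-HCl pH 7.5, 80 mM KCl, 4 mM MgCl2, BSA, DTT, yeast tRNA and Tween-20. The apparent Kd is the median of filtered per-cluster fits to green signal normalised to red-channel RNA signal and control-cluster median Fmax.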

[1] = designed as: ON switch for flavin mononucleotide, no ligand
[2] = ligand present: flavin mononucleotide, designed as: ON switch for flavin mononucleotide
[3] = designed as: OFF switch for flavin mononucleotide, no ligand
[4] = ligand present: flavin mononucleotide, designed as: OFF switch for flavin mononucleotide

Sequence | apparent Kd [1] [nM] | apparent Kd [2] [nM] | apparent Kd [3] [nM] | apparent Kd [4] [nM]
GUAGCAUACCGAGGAUAUUCAUAUAGGAAACUAACAUGAGGAUCACCCAUGUGGCGAAAGCCUUGGGAGAAGGCGGAAUGCUAC | 408 | 29.2 | – | –
AUCAGCUCGUGAGGAUAUACGUCACUGCUUCGGCAGUGUGGUAAGAUCACAUGAGGAUCACCCAUGUAGAAGGCACGAGCUGAU | – | – | 21.4 | 471
GGGUGAGCUCAAGGAUAUCCAAAAUGGUUACAUGAGGAUCACCCAUGUCCAGGCGAAUAAAGGCCGGAGAAGGUGAGGGCCCUC | 60.2 | 156 | – | –
UUUAUGUCAGGAUAUACAUGAGGAUCACCCAUGUAUAUCUAAAAAUAUACAUGGGAAUGUAGAAGGGACCUCCU | – | – | 53 | 46.3
AAUUAACAUGAGGAUCACCCAUGUGAGGAUAUGGUAUUACUUGGACAGCUAUGAUCUACCAGAAGGCACAUAUA | – | – | 28.7 | 49.4
AAAAACGUAGGAUAUACAUGAAAAAAAAAAAAAAAAAAAAGACAUGAGGAUCACCCAUGUAGAAGGGCGAAAAA | – | – | 115 | 104
GUAAUUAAUGUAGGAUAUGCAAGGCGAACCUAAGCAGAAGGACAUGAGGAUCACCCAUGUAUUGCGGUCUGCGUUCAGAUCGCU | – | – | 19.5 | 49.5
CUUUAGUCAGGAUAUACAUGAGGAUCACCCAUGUAAAAUUUUAAUUUAAUUUUAAGGUGUAGAAGGGACCACCC | – | – | 33.4 | 29.3
UUUUAACAUGAGGAUCACCCAUGUGAGGAUAUCGAAAUUUAUAUUAAUAUUUAUUUUACGAGAAGGCACAUUUU | – | – | 98 | 102
GAAAACAGAGGAUAUACAUAAGCUAGACGAAAGUCUAGCAAACAUGAGGAUCACCCAUGUAGAAGGCUGAAGAA | – | – | 37.6 | 36.3
UUUUAACAGUCAGGAUAUGUAACGCACAACGGCGCAGAAGGGACAUGAGGAUCACCCAUGUUAUGGUUCUGGUACUAUGACGUU | – | – | 18.8 | 23.1
AGCAUGUGAGGAUAUGCGGACUCCGGUAAAGCUGGAGUCCAGUAGAAGGCACAUGAGGAUCACCCAUGUGAGAU | – | – | 59.7 | 212
UGACGGAGCUGAGGAUAUACAUGAGGAUCACCCAUGUAAGAUCUCCAGGAAACUGGAGAUCAAAAGUAGAAGGCAGCUCCGUCA | – | – | 15.4 | 23.4
UAUGUAUUCGUAGGAUAUCCGUUGAGACCGUGUGGAGAAGGACGAACAUGAGGAUCACCCAUGUAUCAUGGUGUAGACAAUUUU | – | – | 115 | 353
AAAAAACAUGAGGAUCACCCAUGUCCUCGGACAUGAGGAUAUGUACAGACUUCGGUCUGUACAGAAGGCAUGUCAA | 658 | 585 | – | –
CUAGUACAUGAGGAUCACCCAUGUCAGGAUAUUGGAUAUGCCUUGGAAAACAUGUUUACAAGAAGGGACUAUAG | – | – | 19.1 | 19.6
GCGUACAUAUCAGGAUAUCAUUGAAUGGAUUAACUCAGUGAAUACAUGAGGAUCACCCAUGUUCUUGAGAAGGGAUUACUACGC | – | – | 21 | 96.5
AUAGUUUUCAUAGGAUAUUGAAUUAUAUUUAAUCAAGAAGGAUGAAUACAUGAGGAUCACCCAUGUUAACAUGGAUUAAGUAGU | – | – | 20.9 | 44.3
GGAUAGGACAGAGGAUAUACGUGCUAGAGAUACUGGCAAAAUUUCCUCACAUGAGGAUCACCCAUGUAGAAGGCUGUCCUAUCG | – | – | 16.6 | 374
AGAAACUACGAGAAGGACAUAUGACUAAGACUAAACAUGAGGAUCACCCAUGUAGGAUAUCGUAGUUUCAGGAUCGUGAGAUCA | – | – | 5.75 | 7.87
